Results published in PubChem BioAssay.
Activity calls are given as the source filed them.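 Rule for the calls, unless noted: active = NADPH fluorescence slope more negative than the mean of all samples by about 3 SD, 99.7% confidence; inactive = the rest.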

Legend:
[1] = inhibitors of TNFa-induced NFkB p65 translocation, primary screen, imaging, HUVEC, MLSMR starter and 10KST1 sets (AID 438;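 active = inhibition above 20% together with a positive visual image hit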;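 note: compound added about 3h40 before a 20 min TNFalpha stimulation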;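 for inhibition: signal is the nuclear over cytoplasmic p65 intensity ratio per well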); conditions: HUVEC TNFa-induced p65 nuclear translocation; cell count: measured here: nuclei count (cytotoxicity indicator), at 2.08 µM; inhibition: at 2 µM, stronger effect = higher value, 0% TNFa-plus-vehicle, 100% no-TNFa wells
[2] = inhibitors of mutant huntingtin aggregation, primary screen, imaging, exon1htt(103Q)mCFP cells, high-content imaging (AID 483;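 active = visual image review flags a hit and inhibition of aggregation exceeds 20%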;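 note: compound exposure lasted 3 days before fixation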;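 for nuclei count: percent of the per-plate median nuclei count of sample wells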); conditions: exon1htt(103Q)mCFP cell line, aggregate imaging, at 2 µM; inhibition of aggregation: stronger effect = higher value; nuclei count: measured here: cell count, toxicity
[3] = inhibitors of E-selectin induction by TNFa, primary screen, imaging, HUVEC, immunofluorescence, MLSMR starter and 10KST1 sets (AID 487;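 active = visually confirmed hit in the image check and inhibition above 20%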;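 for inhibition: signal is fraction of cell area covered by stained E-selectin grains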;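 for nuclei count: 100% = median nuclei count of all wells on the same plate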); conditions: HUVEC TNFalpha-induced E-selectin immunofluorescence imaging, at 2 µM; inhibition: stronger effect = higher value; nuclei count: measured here: cell number, toxicity
[4] = target: Voltage-gated potassium channel subunit beta-2 (Rattus norvegicus) (UniProt P62483); assay: KvBeta enzyme negative modulators, primary screen, biochemical, NADPH fluorescence (AID 622;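 active = fluorescence slope higher than the sample average by over 3 SD, cut at about -0.22 in these data, passing the limit was not always enough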;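 note: slope of raw intensity against log time taken from 70 to 1610 s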); conditions: recombinant KvBeta, 4-cyanobenzaldehyde reduction, at 10 µM, stronger effect = higher value
Voltage-gated potassium channel subunit beta-2 (Rattus norvegicus), sequence (P62483 whole entry, looked up): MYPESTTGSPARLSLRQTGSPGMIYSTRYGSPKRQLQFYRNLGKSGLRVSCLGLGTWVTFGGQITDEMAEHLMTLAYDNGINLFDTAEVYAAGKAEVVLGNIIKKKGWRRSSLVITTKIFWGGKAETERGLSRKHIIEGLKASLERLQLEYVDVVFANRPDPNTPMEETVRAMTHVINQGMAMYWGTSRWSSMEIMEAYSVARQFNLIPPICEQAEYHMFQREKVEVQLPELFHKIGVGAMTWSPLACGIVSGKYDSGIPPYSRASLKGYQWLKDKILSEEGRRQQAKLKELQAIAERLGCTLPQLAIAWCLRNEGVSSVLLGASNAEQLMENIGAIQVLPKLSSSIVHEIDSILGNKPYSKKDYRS

[5] = target: Voltage-gated potassium channel subunit beta-2 (Rattus norvegicus) (UniProt P62483); assay: KvBeta positive modulators, primary screen, biochemical, NADPH fluorescence (AID 623); conditions: Recombinant KvBeta, NADPH fluorescence decrease slope, 10 min; at 10 µM; stronger effect = lower value;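 note: fluorescence intensity change per second fitted from 20 to 320 s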
[6] = target: Muscarinic acetylcholine receptor M4 (Homo sapiens) (UniProt P08173); assay: compounds altering M4/GIRK thallium flux, either direction, primary screen, M4 allosteric agonist project, cell-based, HEK293 M4/GIRK, BTC-AM (AID 625;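 active = fluorescence slope after compound addition differing from the mean of all tested samples at 99.7% confidence, mostly higher but some lower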;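 note: thallium influx through GIRK channels coupled to M4 in HEK293 cells with BTC-AM dye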); conditions: at 10 µM, actives lie on both sides
Muscarinic acetylcholine receptor M4 (Homo sapiens), sequence (P08173 whole entry, looked up): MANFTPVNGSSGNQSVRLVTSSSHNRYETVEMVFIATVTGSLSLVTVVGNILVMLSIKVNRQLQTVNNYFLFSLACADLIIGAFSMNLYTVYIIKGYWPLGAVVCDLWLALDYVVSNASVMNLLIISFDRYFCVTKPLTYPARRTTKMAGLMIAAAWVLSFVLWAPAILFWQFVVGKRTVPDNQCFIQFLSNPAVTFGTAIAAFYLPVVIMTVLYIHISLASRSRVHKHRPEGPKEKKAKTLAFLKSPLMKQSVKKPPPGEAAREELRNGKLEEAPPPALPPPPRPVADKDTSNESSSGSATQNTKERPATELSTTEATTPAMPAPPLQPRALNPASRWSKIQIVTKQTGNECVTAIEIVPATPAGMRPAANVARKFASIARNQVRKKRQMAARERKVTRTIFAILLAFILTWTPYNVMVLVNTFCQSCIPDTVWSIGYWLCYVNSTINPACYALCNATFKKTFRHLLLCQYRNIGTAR
In short: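 Assay system: HEK293 cells with M4 receptor and GIRK channels / Controls: carbachol and DMSO controls / Schedule: 1 h dye loading, 2 min kinetic read / Technique: kinetic fluorescence with BTC-AM dye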

[7] = inhibitors of Sendai virus-induced IRF3 signaling, primary screen, TLR/RLR signaling modifier project, cell-based, Sendai virus stimulus, luciferase, 10K MLSCN set (AID 602276;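 active = inhibition at or above 50% at 10 µM; inactive = inhibition below 50%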;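 note: firefly luciferase from ISG56 promoter only with Renilla not read in this screen; 0% = Sendai virus plus DMSO and 100% = medium plus DMSO without virus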); conditions: HEK293 RL24 IRF3 luciferase reporter, at 10 µM, stronger effect = higher value
[8] = inhibitors of poly I:C-induced TLR3 signaling, primary screen, cell-based, poly I:C stimulus, luciferase, 10K MLSCN set (AID 602277;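 active = inhibition of the reporter signal at or above 50%; inactive = inhibition below 50%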); conditions: HEK293-TLR3 RL24 IRF3 luciferase reporter, at 10 µM, stronger effect = higher value

| SMILES | cell count [1] | inhibition [1] | inhibition of aggregation [2] | nuclei count [2] | inhibition [3] | nuclei count [3] | fluorescence slope [4] | NADPH fluorescence slope [5] | fluorescence slope [6] | inhibition [7] | inhibition [8] |
| --- | --- | --- | --- | --- | --- | --- | --- | --- | --- | --- | --- |
| Cc1nn(Cc2ccccc2Cl)c(C)c1NC(=O)C1C2CCC(O2)C1C(=O)O (stereo not drawn) | 625 | 7.7% (inactive) | 0.3% (inactive) | 101% | 16.3% (inactive) | 96.3% | -0.494 (inactive) | -3.1e-05 (inactive) | 0.00475 (inactive) | -10.5% (inactive) | -23.8% (inactive) |
| c1cncc(-c2nnc(SCCSc3nnc(-c4cccnc4)o3)o2)c1 | 301 | -10% (inactive) | 20.4% (inactive) | 75.6% | 11.1% (inactive) | 122% | -0.345 (inactive) | -7.7e-06 (inactive) | 0.00585 (inactive) | 14.3% (inactive) | 20.3% (inactive) |
| O=S(=O)(c1ccc(OCC(O)CN2CCC(Cc3ccccc3)CC2)cc1)N1CCOCC1 (stereo not drawn) | 730 | 4.8% (inactive) | -9.9% (inactive) | 120% | -22.7% (inactive) | 116% | -0.46 (inactive) | -4e-06 (inactive) | 0.00575 (inactive) | -3.87% (inactive) | 3.35% (inactive) |
| CC(C)(C)n1ncc2c(=O)n(CC(=O)NCc3ccco3)cnc21 | 421 | 4.8% (inactive) | -12.5% (inactive) | 104% | 4.2% (inactive) | 112% | -0.574 (inactive) | 3.5e-06 (inactive) | 0.00566 (inactive) | -35.6% (inactive) | -92% (inactive) |
| COc1cccc(S(=O)(=O)Nc2cccnc2)c1 | 625 | -15.2% (inactive) | -31.5% (inactive) | 119% | -20.1% (inactive) | 96.4% | -0.552 (inactive) | 3.5e-05 (inactive) | 0.00542 (inactive) | 5.36% (inactive) | -3.49% (inactive) |
| C=CS(=O)(=O)c1ccc(Oc2ccc(S(=O)(=O)C=C)cc2)cc1 | 378 | 70.2% (active) | -3.2% (inactive) | 80.8% | 104% (active) | 121% | -0.5 (inactive) | -2.6e-05 (inactive) | 0.00487 (inactive) | 14.1% (inactive) | 98.2% (active) |
| CCCC(=O)Nc1ccc(NC(=O)C2CC2)cn1 | 471 | -17.9% (inactive) | -28.9% (inactive) | 99.8% | -79.6% (inactive) | 112% | -0.527 (inactive) | 1.9e-05 (inactive) | 0.00449 (inactive) | 14.1% (inactive) | -13.6% (inactive) |
| COC(=O)C(C)C1Sc2ccccc2NC1=O (stereo not drawn) | 306 | 3.6% (inactive) | -4.9% (inactive) | 89.5% | -37.7% (inactive) | 131% | -0.28 (inactive) | -5.2e-05 (inactive) | 0.00684 (inactive) | 12.5% (inactive) | -8.12% (inactive) |
| COCCN1C(=O)c2oc3c(C)cc(C)cc3c(=O)c2C1c1cccc(O)c1 (stereo not drawn) | 561 | -25% (inactive) | 6.4% (inactive) | 95.1% | -66% (inactive) | 120% | -0.545 (inactive) | -5.1e-05 (inactive) | 0.00558 (inactive) | 8.51% (inactive) | -1.3% (inactive) |
| COc1ccc(CCN2C(=O)C3C4C=CC(C4)C3C2=O)cc1OC (stereo not drawn) | 493 | -3.8% (inactive) | 2.1% (inactive) | 105% | -4.2% (inactive) | 99.7% | -0.451 (inactive) | -4e-05 (inactive) | 0.00653 (inactive) | 10.2% (inactive) | 12.7% (inactive) |
| COCCn1c(=NC(=O)CSC(C)=O)sc2cc(F)ccc21 | 426 | -6.2% (inactive) | 33.6% (inactive) | 93.7% | -22% (inactive) | 106% | -0.379 (inactive) | 4.1e-05 (inactive) | 0.00556 (inactive) | 13.7% (inactive) | 22.7% (inactive) |
| Cc1cc(C)c(C)c(S(=O)(=O)Nc2ccc(O)cc2)c1C | 187 | -8.6% (inactive) | 37.3% (active) | 87.5% | -7.7% (inactive) | 74.8% | -0.539 (inactive) | -1.7e-05 (inactive) | 0.00478 (inactive) | 10.8% (inactive) | 18.5% (inactive) |
| COc1ccc(N2C(=O)C(Cl)=C(Nc3c(C)n(C)n(-c4ccccc4)c3=O)C2=O)cc1 | 607 | -22.9% (inactive) | -20.7% (inactive) | 95.1% | -23.5% (inactive) | 102% | -0.449 (inactive) | 3.3e-05 (inactive) | 0.00622 (inactive) | 7.07% (inactive) | 12.3% (inactive) |
| COc1ccc(OC)c(NC(=O)CSc2ncccc2C(=O)O)c1 | 409 | 0% (inactive) | -10.4% (inactive) | 7.1% | -120% (inactive) | 125% | -0.495 (inactive) | -0.000268 (inactive) | 0.00462 (inactive) | -1.78% (inactive) | 9.5% (inactive) |
| CC(C)[C@H](NC(=O)[C@@H]1CSCN1C(=O)OC(C)(C)C)C(=O)NCC1CCC(C(=O)O)CC1 (stereo partly drawn) | 341 | 8.6% (inactive) | 11.9% (inactive) | 92.5% | 17.3% (inactive) | 84.4% | -0.579 (inactive) | 1.8e-05 (inactive) | 0.00513 (inactive) | 25.1% (inactive) | 22.7% (inactive) |
| CCn1nnc(NC(=O)c2cc3ccccc3o2)n1 | 332 | 0.5% (inactive) | 7.1% (inactive) | 87.2% | -51% (inactive) | 102% | -0.297 (inactive) | -7.3e-06 (inactive) | 0.00628 (inactive) | -50.7% (inactive) | -120% (inactive) |
| COc1ccc(S(=O)(=O)N(C)c2ccc(C(=O)N3CCOCC3)cc2)cc1 | 321 | -2.9% (inactive) | -6.7% (inactive) | 105% | -106% (inactive) | 129% | -0.515 (inactive) | -0.000149 (inactive) | 0.00412 (inactive) | 14.9% (inactive) | 16.7% (inactive) |
| O=C(CCSc1ccccc1)N1CCOCC1 | 339 | 0.4% (inactive) | -7.3% (inactive) | 104% | -90.9% (inactive) | 105% | -0.562 (inactive) | -0.000154 (inactive) | 0.00456 (inactive) | -18.7% (inactive) | -64.6% (inactive) |
| Nc1nnc(-c2cc3ccccc3oc2=O)s1 | 723 | -6.8% (inactive) | 2.5% (inactive) | 94% | -72.3% (inactive) | 123% | -0.0269 (inactive) | -7.7e-06 (inactive) | 0.0038 (inactive) | -3.81% (inactive) | -27.9% (inactive) |
| Cc1onc(-c2ccccc2)c1C(=O)N1CCCSC1=Nc1ccccc1 | 665 | 6.5% (inactive) | 12.6% (inactive) | 110% | 29.1% (inactive) | 79.6% | -0.567 (inactive) | -5.7e-05 (inactive) | 0.00639 (inactive) | 10.2% (inactive) | 31.9% (inactive) |
| COc1ccccc1NC1=C(C)C(=O)CC1 | 537 | 10.5% (inactive) | 7.8% (inactive) | 88.4% | -5.6% (inactive) | 102% | -0.246 (inactive) | -3e-05 (inactive) | 0.00566 (inactive) | 19.4% (inactive) | 34% (inactive) |
| O=C(O)c1oc2ccccc2c1-n1cccc1 | 436 | 13.8% (inactive) | 10.7% (inactive) | 110% | -0.2% (inactive) | 112% | -0.531 (inactive) | -1.3e-05 (inactive) | 0.00514 (inactive) | 10.5% (inactive) | 26% (inactive) |
| Cc1noc(C)c1S(=O)(=O)N1CCC(C(=O)N2CCN(Cc3ccc4c(c3)OCO4)CC2)CC1 | 721 | -6.9% (inactive) | 8.9% (inactive) | 107% | -40.5% (inactive) | 103% | -0.498 (inactive) | 1.3e-06 (inactive) | 0.00556 (inactive) | 13.4% (inactive) | 17.8% (inactive) |
| CCOc1nc(-c2ccccc2)ccc1-c1noc(-c2cccnc2)n1 | 233 | 8.4% (inactive) | -0.3% (inactive) | 99.4% | 29.6% (inactive) | 91.1% | -0.427 (inactive) | -0.000244 (inactive) | 0.00434 (inactive) | -14.5% (inactive) | -16% (inactive) |
| CS(=O)(=O)N(CC(=O)O)c1cccc(Cl)c1 | 358 | 9.8% (inactive) | -14.9% (inactive) | 106% | -49% (inactive) | 121% | -0.544 (inactive) | -0.00014 (inactive) | 0.00338 (inactive) | -12.6% (inactive) | -6.52% (inactive) |
| CCOc1ccccc1NC(=O)C1CCCN1C(=O)OCc1ccccc1 (stereo not drawn) | 438 | 6% (inactive) | -8.5% (inactive) | 103% | -406% (inactive) | 152% | -0.544 (inactive) | -4.2e-05 (inactive) | 0.0063 (inactive) | 4.99% (inactive) | 7.18% (inactive) |
| CC(=O)N1CCC2(CC1)CC(=O)c1cc(OCC(=O)NCc3ccco3)ccc1O2 | 376 | 6.6% (inactive) | -16.2% (inactive) | 113% | -143% (inactive) | 97.8% | -0.253 (inactive) | 1.5e-05 (inactive) | 0.00743 (inactive) | -7.82% (inactive) | 2.06% (inactive) |
| Cc1ccc(Cl)cc1NC(=O)CSc1nnc(C)n1-c1ccccc1 | 783 | -5.4% (inactive) | -28.9% (inactive) | 100% | -16% (inactive) | 96% | -0.551 (inactive) | -4.3e-05 (inactive) | 0.00502 (inactive) | 21.8% (inactive) | 23.3% (inactive) |
